Reference: ChEMBL document CHEMBL3612030 (Eur J Med Chem, 2015)
Calls of active or inactive are those of the source. The calls are words filed in the database; no cut-off is given here.

Columns and labels:
[1] = target: T1, Polyunsaturated fatty acid 5-lipoxygenase (Homo sapiens, UniProt P09917); assay: Inhibition of 5-LOX in human neutrophils assessed as reduction in LTB4 and 5-H(P)ETE) formation pre-incubated for 15 mins before A23187 and arachidonic acid substrate addition by RP-HPLC method
T1 sequence (P09917 whole entry): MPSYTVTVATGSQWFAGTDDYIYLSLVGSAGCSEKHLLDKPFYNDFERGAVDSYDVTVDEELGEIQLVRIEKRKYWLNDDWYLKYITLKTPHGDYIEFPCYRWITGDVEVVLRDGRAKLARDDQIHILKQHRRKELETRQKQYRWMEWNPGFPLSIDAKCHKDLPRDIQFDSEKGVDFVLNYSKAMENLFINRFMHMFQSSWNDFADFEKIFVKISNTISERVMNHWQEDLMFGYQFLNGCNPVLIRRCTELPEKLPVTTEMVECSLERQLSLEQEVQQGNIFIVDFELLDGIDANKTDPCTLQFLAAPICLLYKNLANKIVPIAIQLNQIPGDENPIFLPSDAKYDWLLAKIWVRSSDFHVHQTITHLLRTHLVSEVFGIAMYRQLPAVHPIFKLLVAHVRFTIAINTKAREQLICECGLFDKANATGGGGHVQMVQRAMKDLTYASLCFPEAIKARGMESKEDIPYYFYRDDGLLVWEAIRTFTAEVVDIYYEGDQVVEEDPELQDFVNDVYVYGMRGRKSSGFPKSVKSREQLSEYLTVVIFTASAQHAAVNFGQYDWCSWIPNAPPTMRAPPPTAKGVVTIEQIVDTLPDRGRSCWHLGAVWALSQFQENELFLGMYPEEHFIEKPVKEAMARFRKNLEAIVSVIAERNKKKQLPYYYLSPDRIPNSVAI
Method in brief: (§1)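 Freshly isolated neutrophils (1 × 10^7/mL) pre-incubated with compound for 15 min at 37 °C. LTB4, its all-trans isomers and 5-H(P)ETE extracted and quantified by HPLC; cysteinyl-LTs and LTB4 oxidation products not measured. Mean ± S.E.M. of 3–4 independent experiments.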

[2] = target: T1, Polyunsaturated fatty acid 5-lipoxygenase; assay: Inhibition of human 5-LOX expressed in Escherichia coli Bl21 (DE3) assessed as reduction in LTB4 and 5-H(P)ETE) formation pre-incubated for 10 mins before arachidonic acid substrate addition by RP-HPLC method
Method in brief: (§2)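 Human 5-LO expressed from pT3-5LO in E. coli BL21(DE3) and semi-purified on ATP-agarose. Diluted in PBS with 1 mM EDTA and 1 mM ATP, pre-incubated with compound 10 min at 4 °C, then warmed 30 s at 37 °C. Reaction started with 2 mM CaCl2 plus 20 µM arachidonic acid, run 10 min at 37 °C and stopped with ice-cold methanol. All-trans LTB4 isomers and 5-H(P)ETE measured by RP-HPLC. 3–4 independent experiments.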

[3] = system: U-937; assay: Cytotoxicity against human U937 cells assessed as reduction in viability incubated for 24 hrs by MTT assay; format: cell-based; settings: U-937, 24 h
Method in brief: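 U937 cells grown in RPMI 1640 with 10% FBS, […] and penicillin/streptomycin at 37 °C under 5% CO2. Seeded at 1 × 10^6/mL and exposed to 3 concentrations for 24 h. MTT added at one-tenth culture volume for 4 h, then acidic isopropanol. Read at 570 nm minus 630-690 nm background. Untreated cells (RPMI + DMSO) = 100% viability. EC50 = concentration halving MTT reduction. 3–4 independent experiments, mean ± S.E.M.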

[4] = target: T2, Polyunsaturated fatty acid 5-lipoxygenase (Homo sapiens) (UniProt P09917); assay: Inhibition of human 5-LOX expressed in HEK293 cells co-expressing FLAP assessed as reduction in LTB4 and 5-H(P)ETE) formation at 1 uM pre-incubated for 10 mins before arachidonic acid substrate addition by RP-HPLC method; format: cell-based
T2 sequence (whole entry): T1 sequence (P09917 whole entry)
Method in brief: (§3)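 Stably transfected HEK 293 cells expressing 5-LO alone or 5-LO plus FLAP, 1 × 10^6 cells in 1 mL PBS with 0.1% glucose and 1 mM CaCl2. Pre-incubated with compound 10 min at 37 °C, then stimulated with 2.5 µM A23187 plus 2 µM arachidonic acid for 10 min at 37 °C. Stopped with methanol; all-trans LTB4 isomers and 5-H(P)ETE extracted and measured by HPLC.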

[5] = target: T2, Polyunsaturated fatty acid 5-lipoxygenase (Homo sapiens); assay: Inhibition of human 5-LOX expressed in HEK293 cells without FLAP expression assessed as reduction in LTB4 and 5-H(P)ETE) formation at 1 uM pre-incubated for 10 mins before arachidonic acid substrate addition by RP-HPLC method; format: cell-based; method in brief: as §3
[6] = target: T2, Polyunsaturated fatty acid 5-lipoxygenase (Homo sapiens); assay: Inhibition of 5-LOX in human neutrophils assessed as remaining enzyme activity by measuring LTB4 and 5-H(P)ETE) formation at 10 uM pre-incubated for 15 mins before A23187 and arachidonic acid substrate addition by RP-HPLC method
Method in brief: as §1, with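 “°C. Stimulated with 2.5 µM A23187 plus 20 µM arachidonic acid for 10 min at 37 °C, then stopped with methanol.” for “°C.”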

[7] = target: T2, Polyunsaturated fatty acid 5-lipoxygenase (Homo sapiens); assay: Inhibition of human 5-LOX expressed in Escherichia coli Bl21 (DE3) assessed as remaining enzyme activity by measuring LTB4 and 5-H(P)ETE) formation at 10 uM pre-incubated for 10 mins before arachidonic acid substrate addition by RP-HPLC method; method in brief: as §2

IC50 [1]	IC50 [2]	inhibition [4]	inhibition [5]	Activity [6]	Activity [7]	SMILES	EC50 [3]
1300 nM	> 10 µM					CC(=O)Oc1ccc(/C=C/C(=O)OCCCN=[N+]=[N-])cc1OC(C)=O	
160 nM	> 10 µM	Active	Active			CC(=O)Oc1ccc(/C=C/C(=O)OCCc2cn(CCCOC(=O)C3(C)CCc4c(C)c(OC(C)=O)c(C)c(C)c4O3)nn2)cc1OC(C)=O (configuration not stated)	10.1 µM
6100 nM	7.6 µM					CC(=O)Oc1ccc(/C=C/C(=O)OCCCCc2cn(CCCO)nn2)cc1OC(C)=O	
8230 nM	> 10 µM					C#CCCNC(=O)/C=C/c1ccc(OC(C)=O)c(OC(C)=O)c1	
1800 nM	> 10 µM		Active			C#CCCOC(=O)/C=C/c1ccc(OC(C)=O)c(OC(C)=O)c1	9.8 µM
2600 nM	> 10 µM					CC(=O)Oc1c(C)c(C)c2c(c1C)CCC(C)(C(=O)OCCCN=[N+]=[N-])O2 (configuration not stated)	
470 nM	> 10 µM					C#CCCCCCOC(=O)/C=C/c1ccc(OC(C)=O)c(OC(C)=O)c1	
> 10000 nM	> 10 µM			84.7%	90.3%	CC(=O)Oc1ccc(/C=C/C(=O)O)cc1OC(C)=O	
> 10000 nM	> 10 µM			88.2%	52.6%	C#CCCOC(=O)/C=C/c1ccc(F)c(F)c1	
						O=C(O)/C=C/c1ccc(O)c(O)c1 [CAFFEIC ACID]	9.9 µM
> 10000 nM	7.6 µM					CC(=O)Oc1ccc(/C=C/C(=O)OCCCn2cc(CCO)nn2)cc1OC(C)=O	
600 nM	> 10 µM	Active	Active			CC(=O)Oc1ccc(/C=C/C(=O)OCCCn2cc(CCOC(=O)/C=C/c3ccc(OC(C)=O)c(OC(C)=O)c3)nn2)cc1OC(C)=O	9.6 µM
200 nM	3.2 µM					CC(=O)Oc1ccc(/C=C/C(=O)OCCCCCCCCc2cn(CCCO)nn2)cc1OC(C)=O	10.2 µM
180 nM	> 10 µM					C#CCCCCCCCCOC(=O)/C=C/c1ccc(OC(C)=O)c(OC(C)=O)c1	
> 10000 nM	> 10 µM			101%	90.3%	O=C(/C=C/c1ccc(F)c(F)c1)OCCc1cn(CCCO)nn1	5.1 µM
920 nM	> 10 µM					C#CCCCCOC(=O)/C=C/c1ccc(OC(C)=O)c(OC(C)=O)c1	
> 10000 nM	> 10 µM			104%	53.6%	CC(=O)Oc1ccc(/C=C/C(=O)NCCc2cn(CCCO)nn2)cc1OC(C)=O	10.3 µM
